Nine molecules from ChEMBL document CHEMBL4382272, “A Curcumin Degradation Product, 7-Norcyclopentadione, Formed by Aryl Migration and Loss of a Carbon from the Heptadienedione Chain” (J Nat Prod, 2018) can be followed below.

Data set [1] can be described thus: Drug metabolism assessed as horseradish peroxidase-mediated oxidation by measuring bisdemethoxy-7-Norcyclopentadione formation at 50 uM after 1 hr in presence of H2O2 by LC-MS analysis. Format: ADME. Particulars: armoracia rusticana. An outline of the steps:
(§1)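 HRP/H2O2 oxidation in 1 mL of 20 mM NH4OAc, pH 8, with 50 μM curcuminoid and 2.5 × 10−6 U horseradish peroxidase. H2O2 (40 μM) started the reaction, which ran 1 h at 37 °C. An aliquot was injected directly for negative-ion LC-MS.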

The nature of data set [2]: Drug level treated with deuterated-demethoxy curcumin assessed as horseradish peroxidase-mediated oxidation at 50 uM after 1 hr in presence of H2O2 by LC-MS analysis. In kind it is ADME. The following applies: armoracia rusticana. In a few lines: as §1
Data set [3] is described as follows: Drug metabolism assessed as horseradish peroxidase-mediated oxidation by measuring deuterated-demethoxy-7-Norcyclopentadione formation at 50 uM after 1 hr in presence of H2O2 by LC-MS analysis. Format: ADME. Particulars: armoracia rusticana. In a few lines: as §1
Data set [4] can be described thus: Drug level in PMA-stimulated mouse RAW264.7 cells treated with 4'-O-methylcurcumin at 10 uM after 30 mins by LC-MS analysis. The following applies: raw264.7, 0.5 h. Format: ADME, cell-based. An outline of the steps:
(§2)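 RAW264.7 cells grown in DMEM with 10% FBS, seeded at 400 000 cells/well and attached overnight. They got PMA (stimulated lines) or EtOH vehicle for 5 min, then the test compound at 10 μM for 30 min. Supernatants were extracted on HLB cartridges, eluted with MeOH, dried under N2 and redissolved in MeCN/H2O 1:1. Analysis was negative-ion ESI LC-MS/MS in SRM mode.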

Data set [5] can be described thus: Drug level in mouse RAW264.7 cells treated with 4'-O-methylcurcumin at 10 uM after 30 mins by LC-MS analysis. Format: ADME, cell-based. The following applies: raw264.7, 0.5 h. An outline of the steps:
as §2

The nature of data set [6]: Drug level treated with demethoxy curcumin assessed as horseradish peroxidase-mediated oxidation at 50 uM after 1 hr in presence of H2O2 by LC-MS analysis. Particulars: armoracia rusticana. In kind it is ADME. In a few lines: as §1
Data set [7] in a line: Drug level in mouse RAW264.7 cells treated with curcumin at 10 uM after 30 mins by LC-MS analysis. Particulars: raw264.7, 0.5 h. Format: ADME, cell-based. In a few lines:
as §2

The nature of data set [8]: Drug metabolism in pH 7.4 buffer treated with curcumin at 50 uM by LC-MS analysis.
Data set [9] is described as follows: Drug level treated with curcumin at 50 uM by LC-MS analysis. Format: physicochemical.
Data set [10] can be described thus: Drug level in pH 7.4 buffer containing 50% H218O treated with curcumin at 50 uM by LC-MS analysis. Format: physicochemical. Particulars: pH 7.4, 50 µM. An outline of the steps: (§3)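 Oxygen-18 labelling in 200 μL of 20 mM NH4HCO3, pH 7.4, made with a 1:1 mix of H2O and H218O (97%). Curcumin was added at 50 μM and incubated 1 h at 37 °C. Aliquots went to negative-ion LC-MS without extraction.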

The nature of data set [11]: Drug level in PMA-stimulated mouse RAW264.7 cells treated with curcumin at 10 uM after 30 mins by LC-MS analysis. Format: ADME, cell-based. The following applies: raw264.7, 0.5 h. An outline of the steps: as §2
The nature of data set [12]: Drug metabolism assessed as horseradish peroxidase-mediated oxidation by measuring demethoxy-7-Norcyclopentadione formation at 50 uM after 1 hr in presence of H2O2 by LC-MS analysis. Format: ADME. The following applies: armoracia rusticana. In a few lines: as §1
Data set [13] can be described thus: Drug metabolism in pH 7.4 buffer assessed as auto-oxidation by measuring 7-Norcyclopentadione formation at 50 uM by LC-MS analysis.
Data set [14] can be described thus: Drug metabolism assessed as auto-oxidation by measuring 7-Norcyclopentadione formation at 50 uM by LC-MS analysis.
The nature of data set [15]: Drug metabolism in PMA-stimulated mouse RAW264.7 cells assessed as auto-oxidation by measuring 7-Norcyclopentadione formation at 10 uM after 30 mins by LC-MS analysis. Particulars: raw264.7, 0.5 h. Format: ADME, cell-based. In a few lines: as §2
Data set [16] in a line: Drug metabolism in pH 7.4 buffer containing 50% H218O assessed as auto-oxidation by measuring 7-Norcyclopentadione formation at 50 uM by LC-MS analysis. In a few lines:
as §3

A short description of data set [17]: Drug metabolism in PMA-stimulated mouse RAW264.7 cells assessed as auto-oxidation by measuring 4''-O-methyl-7-norcyclopentadione formation at 10 uM after 30 mins by LC-MS analysis. In kind it is ADME, cell-based. The following applies: raw264.7, 0.5 h. In a few lines:
as §2

Turning to `O=C(/C=C/c1ccc(O)cc1)CC(=O)/C=C/c1ccc(O)cc1` [BISDEMETHOXYCURCUMIN], the Drug metabolism result in data set [1] was “Metabolite_Notdetected”.

Turning to `[2H]c1c([2H])c(C(O)C2C(=O)C=C(O)C2c2ccc(O)c(OC)c2)c([2H])c([2H])c1O` (configuration not stated), the Drug metabolism result in [2] is given as “Metabolite_Detected”.

For `[2H]c1c([2H])c(/C=C/C(=O)CC(=O)/C=C/c2ccc(O)c(OC)c2)c([2H])c([2H])c1O`, the Drug metabolism entry in data set [3] was “Metabolite_Detected”.

Regarding `COc1cc(C2C(O)=CC(=O)C2C(O)c2ccc(OC)c(OC)c2)ccc1O` (configuration not stated), the Drug metabolism result in [4] and in data set [5] was “Metabolite_Detected” each time.

Turning to `COc1cc(C2C(O)=CC(=O)C2C(O)c2ccc(O)cc2)ccc1O` (configuration not stated), the Drug metabolism result in [6] is “Metabolite_Detected”.

With `COc1cc(C(O)C2C(=O)C=C(O)C2c2ccc(O)c(OC)c2)ccc1O` (configuration not stated), the Drug metabolism entry in [7] is recorded as “Metabolite_Detected”; in data set [8], “Metabolite detected”; in data set [9], “Metabolite_Detected”; in [10], “Metabolite_Detected”; in [11] it was “Metabolite_Detected”.

As to `COc1cc(/C=C/C(=O)CC(=O)/C=C/c2ccc(O)cc2)ccc1O`, in data set [12], the Drug metabolism result is “Metabolite_Detected”.

As to `COc1cc(/C=C/C(=O)CC(=O)/C=C/c2ccc(O)c(OC)c2)ccc1O` [CURCUMIN], the Drug metabolism result was “Metabolite detected” in data set [13], “Metabolite detected” in data set [14], “Metabolite_Detected” in data set [15] and “Metabolite detected” in data set [16].

For `COc1cc(/C=C/C(=O)/C=C(O)/C=C/c2ccc(OC)c(OC)c2)ccc1O`, in data set [17], the Drug metabolism entry is listed as “Metabolite_Detected”.
